Assay results: ChEMBL document CHEMBL1134796, “Indenopyrazoles as novel cyclin dependent kinase (CDK) inhibitors” (J Med Chem, 2001)

Legend:
HCT-116 = experiment: Inhibition of HCT116 cell proliferation; assay type: functional, cell-based; conditions: Homo sapiens
In short: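 HCT116 cells cultured with compound at increasing concentrations. At selected time points, cells fixed with trichloroacetic acid and stained with sulforhodamine B. Unbound dye washed off, and bound dye extracted for optical density reading.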

[1] = biological target: Cyclin-dependent kinase 4/cyclin D1 (Homo sapiens, UniProt P11802); experiment: Inhibition of Cyclin Dependent Kinase 4 cyclin D1; assay type: protein-complex assay
In short: (§1)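 Lysates of insect cells expressing the cdk and its cyclin partner, run in kinase buffer with ³²P-ATP, GST-Rb fusion substrate and the compound at varying concentrations. Reaction stopped with excess EDTA. GST-Rb captured on GSH-Sepharose beads, washed, and counted by scintillation. IC50 is the concentration giving 50% inhibition of kinase activity.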

AG1523 = experiment: Cytotoxic effect on human AG1523 fibroblast cells; assay type: functional, cell-based
[2] = biological target: Cyclin-dependent kinase 2/cyclin E (Homo sapiens, UniProt P24941); experiment: Inhibition of Cyclin-dependent kinase 2-cyclin E; assay type: protein-complex assay; in short: as §1
[3] = Inhibition of protein kinase A (PKA)
Protein kinase C (PKC) = experiment: Inhibition of protein kinase C (PKC); assay type: protein assay
[4] = biological target: Tyrosine-protein kinase ABL1 (Homo sapiens, UniProt P00519); experiment: Inhibition of c-Abl kinase
Mus musculus [5] = experiment: In vivo antitumor activity in mice at 3 mg/kg/day (dosing schedule Q1DX14); assay type: functional
In short: (§2)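 Female nude mice carrying HCT116 human colon carcinoma xenografts, 1 × 10⁷ cells injected subcutaneously into the inguinal region. Drug given intraperitoneally once daily for 14 days, starting 7 days after cell injection. Tumors excised and weighed on day 15 post-dosing. Growth inhibition index (%) = (1 − mean net tumor weight treated/mean net tumor weight control) × 100.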

Mus musculus [6] = experiment: In vivo antitumor activity in mice at 10 mg/kg/day (dosing schedule Q1DX14); assay type: functional; in short: as §2
Mus musculus [7] = experiment: In vivo antitumor activity in mice at 3 mg/kg/day (dosing schedule Q1DX14); 8/8; assay type: functional
In short: (§3)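 Female nude mice bearing HCT116 human colon carcinoma xenografts (1 × 10⁷ cells/animal, injected s.c. into the inguinal region). Drug was given ip once daily for 14 days, starting 7 days after cell injection. On day 15 after dosing, tumors were excised and weighed. Tumor growth inhibition index (%) = (1 − mean net tumor weight treated/control) × 100. Survivors reflect acute drug toxicity.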

Mus musculus [8] = experiment: In vivo antitumor activity in mice at 30 mg/kg/day (dosing schedule Q1DX14); assay type: functional; in short: as §2
Mus musculus [9] = experiment: In vivo antitumor activity in mice at 10 mg/kg/day (dosing schedule Q1DX14); 8/8; assay type: functional; in short: as §3
Mus musculus [10] = experiment: In vivo antitumor activity in mice at 30 mg/kg/day (dosing schedule Q1DX14); 8/8; assay type: functional; in short: as §3
Mus musculus [11] = experiment: In vivo antitumor activity in mice at 7.5 mg/kg/day (dosing schedule Q1DX14); 5/8; assay type: functional; in short: as §3
Mus musculus [12] = experiment: In vivo antitumor activity in mice at 7.5 mg/kg/day (dosing schedule Q1DX14); assay type: functional; in short: as §2
Mus musculus [13] = experiment: In vivo antitumor activity in mice at 1 mg/kg/day (dosing schedule Q1DX14); 8/8; assay type: functional; in short: as §3
Mus musculus [14] = experiment: In vivo antitumor activity in mice at 1 mg/kg/day (dosing schedule Q1DX14); assay type: functional; in short: as §2

Chain of Cyclin-dependent kinase 4/cyclin D1 (P11802 whole entry, the tested form may be a part): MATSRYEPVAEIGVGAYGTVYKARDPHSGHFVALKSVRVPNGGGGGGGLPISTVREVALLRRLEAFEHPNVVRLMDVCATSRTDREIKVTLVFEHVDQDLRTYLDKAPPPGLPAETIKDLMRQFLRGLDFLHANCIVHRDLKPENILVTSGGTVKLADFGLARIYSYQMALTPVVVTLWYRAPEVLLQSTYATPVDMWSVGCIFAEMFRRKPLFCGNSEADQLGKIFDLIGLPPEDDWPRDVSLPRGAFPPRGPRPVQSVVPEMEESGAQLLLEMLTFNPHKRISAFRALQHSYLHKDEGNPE
Chain of Cyclin-dependent kinase 4/cyclin D1 (P24385 whole entry, further chain, the tested form may be a part): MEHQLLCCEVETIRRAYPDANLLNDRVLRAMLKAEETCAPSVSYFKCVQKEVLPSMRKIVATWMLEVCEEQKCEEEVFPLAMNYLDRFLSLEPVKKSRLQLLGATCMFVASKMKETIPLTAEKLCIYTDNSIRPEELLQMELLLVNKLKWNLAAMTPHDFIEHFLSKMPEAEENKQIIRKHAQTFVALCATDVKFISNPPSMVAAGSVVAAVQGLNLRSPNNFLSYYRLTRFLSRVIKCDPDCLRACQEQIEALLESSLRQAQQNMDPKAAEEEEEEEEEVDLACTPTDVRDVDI
Chain of Tyrosine-protein kinase ABL1 (P00519 whole entry): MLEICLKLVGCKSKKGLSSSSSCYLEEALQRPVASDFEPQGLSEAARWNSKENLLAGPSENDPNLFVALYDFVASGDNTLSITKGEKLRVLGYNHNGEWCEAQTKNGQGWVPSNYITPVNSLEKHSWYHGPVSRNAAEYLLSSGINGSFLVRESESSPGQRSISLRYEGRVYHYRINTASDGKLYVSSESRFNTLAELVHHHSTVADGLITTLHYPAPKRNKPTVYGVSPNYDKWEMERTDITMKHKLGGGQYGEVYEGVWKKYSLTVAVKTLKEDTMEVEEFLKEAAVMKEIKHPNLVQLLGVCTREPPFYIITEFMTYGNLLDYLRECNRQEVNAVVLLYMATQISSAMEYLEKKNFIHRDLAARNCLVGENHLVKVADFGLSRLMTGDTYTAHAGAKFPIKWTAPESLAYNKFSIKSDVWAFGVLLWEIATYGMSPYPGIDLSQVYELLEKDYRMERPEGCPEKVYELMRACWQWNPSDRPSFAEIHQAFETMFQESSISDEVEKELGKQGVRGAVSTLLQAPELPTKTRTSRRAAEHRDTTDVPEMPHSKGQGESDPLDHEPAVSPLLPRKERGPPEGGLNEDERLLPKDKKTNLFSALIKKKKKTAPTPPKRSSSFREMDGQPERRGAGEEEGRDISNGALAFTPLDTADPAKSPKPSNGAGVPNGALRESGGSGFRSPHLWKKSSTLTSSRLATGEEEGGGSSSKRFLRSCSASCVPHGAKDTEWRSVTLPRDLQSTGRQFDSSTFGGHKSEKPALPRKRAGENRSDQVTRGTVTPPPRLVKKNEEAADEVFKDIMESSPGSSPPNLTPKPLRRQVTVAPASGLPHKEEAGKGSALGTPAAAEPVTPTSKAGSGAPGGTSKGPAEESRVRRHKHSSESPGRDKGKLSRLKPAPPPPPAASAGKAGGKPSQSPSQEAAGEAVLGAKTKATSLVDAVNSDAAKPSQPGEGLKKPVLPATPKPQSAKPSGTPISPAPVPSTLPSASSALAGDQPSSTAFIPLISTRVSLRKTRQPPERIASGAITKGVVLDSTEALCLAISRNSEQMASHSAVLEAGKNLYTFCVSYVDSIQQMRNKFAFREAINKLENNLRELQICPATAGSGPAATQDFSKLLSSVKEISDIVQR

COc1ccc(-c2[nH]nc3c2C(=O)c2c(NC(=O)Cc4ccc(N)cc4)cccc2-3)cc1
IC50 (HCT-116): 0.4 µM
IC50 [1]: 0.48 µM
IC50 (AG1523): > 24 µM
IC50 [2]: 0.038 µM

COc1ccc(-c2[nH]nc3c2C(=O)c2c(NC(=O)c4ccccc4)cccc2-3)cc1
IC50 [1]: > 250 µM
IC50 [2]: 41 µM

COc1ccc(-c2[nH]nc3c2C(=O)c2c(NC(=O)C(C)(C)C)cccc2-3)cc1
IC50 (HCT-116): 7.5 µM
IC50 [1]: 45 µM
IC50 [2]: 2.1 µM

COc1ccc(-c2[nH]nc3c2C(=O)c2c(NC(=O)C(C)C)cccc2-3)cc1
IC50 (HCT-116): 2.9 µM
IC50 [1]: 35 µM
IC50 (AG1523): > 28 µM
IC50 [2]: 1.4 µM

COc1ccc(-c2[nH]nc3c2C(=O)c2ccccc2-3)cc1
IC50 [1]: 45 µM
IC50 [3]: 239 µM
IC50 (Protein kinase C (PKC)): > 725 µM
IC50 [4]: > 725 µM
IC50 [2]: 26 µM

COc1ccc(-c2[nH]nc3c2C(=O)c2c(NC=O)cccc2-3)cc1
Tumor weight (Mus musculus [5]): 1171 mg
inhibition in vivo at 3 mg/kg/day (Mus musculus [5]): 0%
IC50 (HCT-116): 0.69 µM
IC50 [1]: 0.2 µM
Tumor weight (Mus musculus [6]): 871 mg
inhibition in vivo at 10 mg/kg/day (Mus musculus [6]): 19%
IC50 (AG1523): > 63 µM
No. survived (Mus musculus [7]): 8
IC50 [2]: 0.08 µM
Tumor weight (Mus musculus [8]): 608 mg
inhibition in vivo at 30 mg/kg/day (Mus musculus [8]): 43%
No. survived (Mus musculus [9]): 8
No. survived (Mus musculus [10]): 8

COc1ccc(-c2[nH]nc3c2C(=O)c2c(NC(C)=O)cccc2-3)cc1
IC50 (HCT-116): 2.7 µM
IC50 [1]: 0.45 µM
IC50 [2]: 0.27 µM

CN1CCC(c2c(O)cc(O)c3c(=O)cc(-c4ccccc4Cl)oc23)[C@@H](O)C1 (mixture of isomers)
No. survived (Mus musculus [11]): 5
Tumor weight (Mus musculus [12]): 538 mg
inhibition in vivo at 7.5 mg/kg/day (Mus musculus [12]): 50%

CO[C@@]12[C@H](COC(N)=O)C3=C(C(=O)C(C)=C(N)C3=O)N1C[C@@H]1N[C@@H]12 [MITOMYCIN]
No. survived (Mus musculus [13]): 8
Tumor weight (Mus musculus [14]): 455 mg
inhibition in vivo at 1 mg/kg/day (Mus musculus [14]): 58%
